In publication PMC10204345 (European Journal of Medicinal Chemistry, 2023):
Like-named read-outs stand apart in the source and are kept apart here.

How the values were obtained:
SARS-CoV-2 3CL^pro = SARS-CoV-2 3CL^pro (Severe acute respiratory syndrome coronavirus 2, UniProt P0DTD1); assay type: biochemical
[1] = Microsomal stability assay, mouse; assay type: in vitro ADME; conditions: microsomes, pH 7.41
Outline: (§1)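 Liver microsomes in 100 mM potassium buffer with 5 mM MgCl₂, pH 7.41; test compound at 1 μM. Compound-microsome spiking mix (1.5 μM compound, 0.75 mg/mL microsomes) pre-incubated at 37 °C for 5 min, then started with NADPH (6 mM stock). Sampled at 0, 5, 15, 30 and 45 min, quenched with acetonitrile containing internal standard, centrifuged; supernatant diluted in water for LC/MS.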

[2] = Microsomal stability assay, human; assay type: in vitro ADME; conditions: microsomes, pH 7.41
Outline: as §1

[3] = Single-dose pharmacokinetics in ICR mice; assay type: in vivo; conditions: single-dose oral administration 20 mg/kg
Outline: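 Mice randomly split into IV and PO groups, three per group; single dose 10 mg/kg IV or 20 mg/kg oral. After oral dosing, blood taken at 0.25, 0.5, 1, 2, 4, 6, 8 and 24 h. Plasma (20 μL) protein-precipitated with methanol containing 100 ng/mL internal standard, vortexed, centrifuged at 18000g for 10 min, analysed by LC-MS/MS. AUC(0-t) derived by pharmacokinetic modelling.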

| SMILES | decrease of 3CL^pro inhibitory activity compared to 11b (SARS-CoV-2 3CL^pro) [folds] | half-life at 0.75 h, 1 µM [1] [min] | half-life at 0.75 h, 1 µM [2] [min] | also measured |
| --- | --- | --- | --- | --- |
| CC(C)(C)OC(=O)N[C@H](C(=O)N1[C@@H]2CC[C@@H](C2)[C@H]1C(=O)N[C@@H](C[C@@H]1CCNC1=O)C(=O)c1nc2ccccc2s1)C(C)(C)C [11a, tert-butyl ((S)-1-((1R,3S,4S)-3-(((S)-1-(benzo[d]thiazol-2-yl)-1-oxo-3-((S)-2-oxopyrrolidin-3-yl)propan-2-yl)carbamoyl)-2-azabicyclo[2.2.1]heptan-2-yl)-3,3-dimethyl-1-oxobutan-2-yl)carbamate] | 45 | – | – | – |
| CC(C)(C)[C@H](NC(=O)C(F)(F)F)C(=O)N1[C@@H]2CC[C@@H](C2)[C@H]1C(=O)N[C@@H](C[C@@H]1CCNC1=O)C(=O)c1nc2ccccc2s1 [11b, (1R,3S,4S)-N-((S)-1-(benzo[d]thiazol-2-yl)-1-oxo-3-((S)-2-oxopyrrolidin-3-yl)propan-2-yl)-2-((S)-3,3-dimethyl-2-(2,2,2-trifluoroacetamido)butanoyl)-2-azabicyclo[2.2.1]heptane-3-carboxamide] | – | 7.74 | 11.6 | – |
| CC(C)(F)C(=O)N[C@H](C(=O)N1[C@@H]2CC[C@@H](C2)[C@H]1C(=O)N[C@@H](C[C@@H]1CCNC1=O)C(=O)c1nc2ccccc2s1)C(C)(C)C [11c, (1R,3S,4S)-N-((S)-1-(benzo[d]thiazol-2-yl)-1-oxo-3-((S)-2-oxopyrrolidin-3-yl)propan-2-yl)-2-((S)-2-(2-fluoro-2-methylpropanamido)-3,3-dimethylbutanoyl)-2-azabicyclo[2.2.1]heptane-3-carboxamide] | – | 4.82 | 18 | decrease of 3CL^pro inhibitory activity compared to 11b (SARS-CoV-2 3CL^pro; ratio of IC50 to that of 11b): 11 folds |
| [2H]C([2H])([2H])C(=O)N[C@H](C(=O)N1[C@@H]2CC[C@@H](C2)[C@H]1C(=O)N[C@@H](C[C@@H]1CCNC1=O)C(=O)c1nc2ccccc2s1)C(C)(C)C [11d, (1R, 3S, 4S)-2-((S)-2-(acetamido-2,2,2-d3)-3,3-dimethylbutanoyl) -N-((S)-1-(benzo[d]thiazol-2-yl)-1-oxo-3-((S)-2-oxopyrrolidin-3-yl)propan-2-yl)-2-azabicyclo [2.2.1] heptane-3-carboxamide] | 5 | 33.8 | 42.2 | – |
| CC(C)(C)[C@H](NS(=O)(=O)C(F)(F)F)C(=O)N1[C@@H]2CC[C@@H](C2)[C@H]1C(=O)N[C@@H](C[C@@H]1CCNC1=O)C(=O)c1nc2ccccc2s1 [11e, (1R, 3S, 4S)-N-((S)-1-(benzo[d]thiazol-2-yl)-1-oxo-3-((S)-2-oxopyrrolidin-3-yl)propan-2-yl)-2-((S)-3,3-dimethyl-2-((trifluoromethyl)sulfonamido)butanoyl)-2-azabicyclo [2.2.1] heptane-3-carboxamide] | 8 | – | – | AUC(0-t) higher than that of 11b [3]: 2.4 times; AUC(0-t) higher than that of nirmatrelvir [3]: 5 times; half-life at 1 μM [1]: > 120 min; half-life at 1 μM [2]: > 120 min |
| CN(C)S(=O)(=O)N[C@H](C(=O)N1[C@@H]2CC[C@@H](C2)[C@H]1C(=O)N[C@@H](C[C@@H]1CCNC1=O)C(=O)c1nc2ccccc2s1)C(C)(C)C [11f, (1R, 3S, 4S)-N-((S)-1-(benzo[d]thiazol-2-yl)-1-oxo-3-((S)-2-oxopyrrolidin-3-yl)propan-2-yl)-2-((S)-2-((N,N-dimethylsulfamoyl)amino)-3,3-dimethylbutanoyl)-2-azabicyclo [2.2.1] heptane-3-carboxamide] | – | 0.85 | 3.25 | – |
| CC(C)(C)OC[C@H](NS(=O)(=O)C(F)(F)F)C(=O)N1[C@@H]2CC[C@@H](C2)[C@H]1C(=O)N[C@@H](C[C@@H]1CCNC1=O)C(=O)c1nc2ccccc2s1 [11g, (1R, 3S, 4S)-N-((S)-1-(benzo[d]thiazol-2-yl)-1-oxo-3-((S)-2-oxopyrrolidin-3-yl)propan-2-yl)-2-(O-(tert-butyl)-N-((trifluoromethyl)sulfonyl)-L-seryl)-2-azabicyclo [2.2.1] heptane-3-carboxamide] | – | – | – | decrease of enzyme activity compared to 11e (SARS-CoV-2 3CL^pro): 3 times |
| COc1ccc(C[C@H](NS(=O)(=O)C(F)(F)F)C(=O)N2[C@@H]3CC[C@@H](C3)[C@H]2C(=O)N[C@@H](C[C@@H]2CCNC2=O)C(=O)c2nc3ccccc3s2)cc1 [11h, (1R, 3S, 4S)-N-((S)-1-(benzo[d]thiazol-2-yl)-1-oxo-3-((S)-2-oxopyrrolidin-3-yl)propan-2-yl)-2-((S)-3-(4-methoxyphenyl)-2-((trifluoromethyl)sulfonamido)propanoyl)-2-azabicyclo [2.2.1] heptane-3-carboxamide] | – | – | – | decrease of enzyme activity compared to 11e (SARS-CoV-2 3CL^pro): 6 times |
| CC(C)(C)[C@H](NC(=O)C(F)(F)F)C(=O)N1C[C@H]2[C@@H]([C@H]1C(=O)N[C@H](C#N)C[C@@H]1CCNC1=O)C2(C)C [nirmatrelvir, reference compound] | – | 17.7 | 35.5 | – |
